Laboratory results as given in ChEMBL document CHEMBL1240353 (Antimicrob Agents Chemother, 2010).
≈ marks a conversion by molar mass, not a printed value. Calls of active or inactive are those of the source. No cut-off for these calls is given here.

How the values were obtained:
[1] = Inhibition of PBP4 in penicillin-resistant Enterococcus faecium D63r membranes assessed as inhibition of fluorescent ampicillin binding after 20 mins at 37 degC
Procedure, shortened: (§1)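 Competition assay on purified membrane preparations (300 μg protein). Membranes preincubated 20 min at 37°C with increasing β-lactam concentrations, then 1 h at 37°C with saturating 25 μM fluorescent ampicillin. Proteins resolved by SDS-PAGE and fluorography. IC50 is the concentration inhibiting 50% of fluorescent ampicillin labelling relative to a drug-free control.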

Enterococcus faecium [2] = test: Antimicrobial activity against penicillin-resistant Enterococcus faecium D63r by microdilution method; assay type: functional
[3] = Inhibition of PBP6 in penicillin-resistant Enterococcus faecium D63r membranes assessed as inhibition of fluorescent ampicillin binding after 20 mins at 37 degC; procedure, shortened: as §1
[4] = Inhibition of PBP1 in penicillin-resistant Enterococcus faecium D63r membranes assessed as inhibition of fluorescent ampicillin binding after 20 mins at 37 degC; procedure, shortened: as §1
[5] = Inhibition of PBP2 in penicillin-resistant Enterococcus faecium D63r membranes assessed as inhibition of fluorescent ampicillin binding after 20 mins at 37 degC; procedure, shortened: as §1
[6] = Inhibition of PBP5 in penicillin-resistant Enterococcus faecium D63r membranes assessed as inhibition of fluorescent ampicillin binding after 20 mins at 37 degC; procedure, shortened: as §1
[7] = Inhibition of PBP3 in penicillin-resistant Enterococcus faecium D63r membranes assessed as inhibition of fluorescent ampicillin binding after 20 mins at 37 degC; procedure, shortened: as §1
Enterococcus faecium [8] = test: Antimicrobial activity against Enterococcus faecium D63 by microdilution method; assay type: functional
[9] = Inhibition of PBP5 in wild type Enterococcus faecium D63 membranes assessed as inhibition of fluorescent ampicillin binding after 20 mins at 37 degC; procedure, shortened: as §1
Staphylococcus aureus = test: Inhibition of Staphylococcus aureus PBP2a assessed as rate constant for enzyme acylation by spectrophotometry
Enterococcus faecium [10] = test: Antimicrobial activity against penicillin-resistant Enterococcus faecium D63r assessed as bacterial killing at 4 times MIC by time kill curve method; assay type: functional, organism-based
[11] = Inhibition of PBP2 in wild type Enterococcus faecium D63 membranes assessed as inhibition of fluorescent ampicillin binding after 20 mins at 37 degC; procedure, shortened: as §1
Enterococcus faecium [12] = test: Antimicrobial activity against Enterococcus faecium D63 assessed as bacterial killing at 4 times MIC by time kill curve method; assay type: functional, organism-based
Procedure, shortened: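 Survivors counted at 0, 4 and 24 h of incubation at 37°C by plating serial dilutions (at least 10-fold, to limit carryover).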

[13] = Inhibition of PBP3 in wild type Enterococcus faecium D63 membranes assessed as inhibition of fluorescent ampicillin binding after 20 mins at 37 degC
[14] = Inhibition of PBP6 in wild type Enterococcus faecium D63 membranes assessed as inhibition of fluorescent ampicillin binding after 20 mins at 37 degC; procedure, shortened: as §1
[15] = Inhibition of PBP4 in wild type Enterococcus faecium D63 membranes assessed as inhibition of fluorescent ampicillin binding after 20 mins at 37 degC
[16] = Inhibition of PBP1 in wild type Enterococcus faecium D63 membranes assessed as inhibition of fluorescent ampicillin binding after 20 mins at 37 degC
Enterococcus faecium [17] = test: Inhibition of Enterococcus faecium low-affinity PBP5fm assessed as rate constant for enzyme acylation by spectrophotometry
Procedure, shortened: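 Soluble PBP 5fm (N-terminal membrane anchor removed), overproduced and purified without molecular sieve step. β-lactam ring opening followed at 319 nm, 30°C, 10 mM phosphate pH 7.0, 10 μM enzyme, across drug concentrations. Pseudo-first-order ka fitted from absorbance traces. k+2/K taken from slope of ka versus concentration.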

Compound | IC50 [1] [µg/mL] | MIC (Enterococcus faecium [2]) [µg/mL] | IC50 [3] [µg/mL] | IC50 [4] [µg/mL] | IC50 [5] [µg/mL] | IC50 [6] [µg/mL] | IC50 [7] [µg/mL] | MIC (Enterococcus faecium [8]) [µg/mL] | IC50 [9] [µg/mL] | INH (Staphylococcus aureus) [M⁻¹ s⁻¹] | inhibition (Enterococcus faecium [10]) | IC50 [11] [µg/mL] | inhibition (Enterococcus faecium [12]) | IC50 [13] [µg/mL] | IC50 [14] [µg/mL] | IC50 [15] [µg/mL] | IC50 [16] [µg/mL] | INH (Enterococcus faecium [17]) [M⁻¹ s⁻¹]
CO/N=C(\C(=O)N[C@@H]1C(=O)N2C(C(=O)[O-])=C(C[N+]3(C)CCCC3)CS[C@H]12)c1csc(N)n1 | > 200 | > 100 | > 50 | 1.7 (≈ 3.54 µM) | 0.6 (≈ 1.25 µM) | > 200 | 0.5 (≈ 1.04 µM) | – | – | – | – | – | – | – | – | – | – | –
CC1(C)S[C@@H]2[C@H](NC(=O)[C@H](N)c3ccccc3)C(=O)N2[C@H]1C(=O)O [AMPICILLIN] | – | 125 (≈ 358 µM) | – | – | – | – | – | 15 (≈ 42.9 µM) | – | – | – | – | – | – | – | – | – | –
CC(C)(O/N=C(\C(=O)N[C@@H]1C(=O)N2C(C(=O)[O-])=C(C[n+]3ccccc3)CS[C@H]12)c1csc(N)n1)C(=O)O [CEFTAZIDIME] | > 200 | > 100 | > 50 | 0.9 (≈ 1.65 µM) | 0.5 (≈ 0.915 µM) | > 200 | 0.04 (≈ 0.0732 µM) | – | – | – | – | – | – | – | – | – | – | –
Nc1nc(/C(=N/O)C(=O)N[C@@H]2C(=O)N3C(C(=O)O)=C(/C=C4\CCN([C@@H]5CCNC5)C4=O)CS[C@H]23)ns1 [CEFTOBIPROLE] | 1.8 (≈ 3.37 µM) | 8 (≈ 15 µM) | – | 0.7 (≈ 1.31 µM) | 0.2 (≈ 0.374 µM) | 1 (≈ 1.87 µM) | 0.5 (≈ 0.935 µM) | 2 (≈ 3.74 µM) | 0.7 (≈ 1.31 µM) | 8900 | Active | 0.2 (≈ 0.374 µM) | Active | 0.6 (≈ 1.12 µM) | > 16 | 1.5 (≈ 2.81 µM) | 0.6 (≈ 1.12 µM) | 110
CC1(C)S[C@@H]2[C@H](NC(=O)Cc3ccccc3)C(=O)N2[C@H]1C(=O)O [PENICILLIN G] | 8 (≈ 23.9 µM) | 70 (≈ 209 µM) | 2 (≈ 5.98 µM) | 1.6 (≈ 4.78 µM) | 0.06 (≈ 0.179 µM) | 55 (≈ 164 µM) | 0.6 (≈ 1.79 µM) | 5 (≈ 15 µM) | 75 (≈ 224 µM) | – | Active | 0.1 (≈ 0.299 µM) | Active | 1.3 (≈ 3.89 µM) | 1.5 (≈ 4.49 µM) | 10 (≈ 29.9 µM) | 0.9 (≈ 2.69 µM) | 15
